Source: ChEMBL document CHEMBL1123859, “Substituted arylmethyl phenyl ethers. 1. A novel series of 5-lipoxygenase inhibitors and leukotriene antagonists” (J Med Chem, 1987)

How the values were obtained:
Cavia porcellus [1] = organism: Cavia porcellus; assay: Percent inhibition of LTC4-induced contraction in guinea pig parenchymal strip test, at a concentration of 30 uM; assay type: functional
In short: (§1)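 Guinea pig lung parenchymal strips were held in a tissue bath. Repeated 1 μM histamine challenges gave a control response used to normalize all later responses. Compounds were first checked at 30 μM alone for intrinsic activity. After preincubation (usually 5 min), strips were challenged with 0.2 nM LTC4. Inhibition of the contraction was scored, and 20% or less counted as ineffective.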

[2] = target: T1, Polyunsaturated fatty acid 5-lipoxygenase (Rattus norvegicus) (UniProt P12527); assay: IC50 for inhibition of rat neutrophil 5-lipoxygenase (5-LO)
T1 sequence (whole entry): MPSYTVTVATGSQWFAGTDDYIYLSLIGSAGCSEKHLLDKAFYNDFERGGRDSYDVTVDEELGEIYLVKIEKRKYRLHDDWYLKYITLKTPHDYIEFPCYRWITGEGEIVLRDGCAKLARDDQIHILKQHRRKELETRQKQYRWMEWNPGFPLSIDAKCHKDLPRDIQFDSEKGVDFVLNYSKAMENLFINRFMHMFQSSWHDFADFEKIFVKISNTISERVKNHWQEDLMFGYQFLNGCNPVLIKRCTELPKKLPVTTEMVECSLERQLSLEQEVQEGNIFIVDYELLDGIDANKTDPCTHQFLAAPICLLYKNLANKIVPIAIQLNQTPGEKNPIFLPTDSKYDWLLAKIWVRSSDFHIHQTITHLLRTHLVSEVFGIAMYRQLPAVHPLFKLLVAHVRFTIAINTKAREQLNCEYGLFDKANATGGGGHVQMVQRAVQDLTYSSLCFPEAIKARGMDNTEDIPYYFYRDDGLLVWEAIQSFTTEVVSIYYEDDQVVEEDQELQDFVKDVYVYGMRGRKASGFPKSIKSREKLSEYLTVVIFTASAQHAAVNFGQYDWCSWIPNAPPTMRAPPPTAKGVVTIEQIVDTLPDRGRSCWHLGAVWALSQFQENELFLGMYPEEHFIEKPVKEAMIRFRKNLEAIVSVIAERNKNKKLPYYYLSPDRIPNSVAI

[3] = target: T2, Polyunsaturated fatty acid 5-lipoxygenase (Rattus norvegicus, UniProt P12527); assay: Inhibition of rat neutrophil 5- Lipoxygenase (5-LO); conditions: read-out: I50
T2 sequence (P12527 whole entry): T1 sequence (whole entry)
In short: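 Approximately 2 × 10^6 glycogen-elicited rat neutrophils in buffer were incubated for 3 min with 4 μM [14C]arachidonic acid and 0.8 μM calcium ionophore A23187. Net 5-HETE was taken as the cell-containing control minus the buffer-only blank. Each assay was run in triplicate.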

Cavia porcellus [4] = organism: Cavia porcellus; assay: Percent inhibition of LTC4-induced contraction in guinea pig parenchymal strip test, at a concentration of 15 uM; assay type: functional; in short: as §1
[5] = target: T2, Polyunsaturated fatty acid 5-lipoxygenase; assay: Inhibition of rat neutrophil 5- Lipoxygenase (5-LO),; conditions: read-out: I50
In short: (§2)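 Approximately 2 × 10^6 glycogen-elicited rat neutrophils in buffer were incubated for 3 min with 4 μM [14C]arachidonic acid and 0.8 μM calcium ionophore A23187. Net 5-HETE was taken as the cell-containing control minus the buffer-only blank. […] Each assay was run in triplicate.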

Cavia porcellus [6] = organism: Cavia porcellus; assay: Percent inhibition of LTC4-induced contraction in guinea pig parenchymal strip test, at a concentration of 20 uM; assay type: functional; in short: as §1
Cavia porcellus [7] = organism: Cavia porcellus; assay: Percent inhibition of LTC4-induced contraction in guinea pig parenchymal strip test, at a concentration of 100 uM; assay type: functional; in short: as §1
Cavia porcellus [8] = organism: Cavia porcellus; assay: Percent inhibition of LTC4-induced contraction in guinea pig parenchymal strip test, at a concentration of 19 uM; assay type: functional; in short: as §1
[9] = target: T1, Polyunsaturated fatty acid 5-lipoxygenase (Rattus norvegicus); assay: Percent inhibition of rat neutrophil 5- Lipoxygenase (5-LO) at 100 uM; in short: as §2
Cavia porcellus [10] = organism: Cavia porcellus; assay: Percent inhibition of LTC4-induced contraction in guinea pig parenchymal strip test, at a concentration of 3.6 uM; assay type: functional; in short: as §1
Cavia porcellus [11] = organism: Cavia porcellus; assay: Percent inhibition of LTC4-induced contraction in guinea pig parenchymal strip test, at a concentration of 10 uM; assay type: functional; in short: as §1
Cavia porcellus [12] = organism: Cavia porcellus; assay: Percent inhibition of LTC4-induced contraction in guinea pig parenchymal strip test, at a concentration of 12 uM; assay type: functional; in short: as §1
Cavia porcellus [13] = organism: Cavia porcellus; assay: Percent inhibition of LTC4-induced contraction in guinea pig parenchymal strip test, at a concentration of 8 uM; assay type: functional; in short: as §1
Cavia porcellus [14] = organism: Cavia porcellus; assay: Percent inhibition of LTC4-induced contraction in guinea pig parenchymal strip test, at a concentration of 22 uM,; assay type: functional; in short: as §1
Cavia porcellus [15] = organism: Cavia porcellus; assay: Percent inhibition of LTC4-induced contraction in guinea pig parenchymal strip test, at a concentration of 40 uM; assay type: functional; in short: as §1
Cavia porcellus [16] = organism: Cavia porcellus; assay: Percent inhibition of LTC4-induced contraction in guinea pig parenchymal strip test, at a concentration of 9 uM; assay type: functional; in short: as §1

| SMILES | inhibition at 30 µM (Cavia porcellus [1]) | IC50 [2] | other results |
| --- | --- | --- | --- |
| CCCCC(C)(C)C(C)(O)c1cccc(OCc2ccccc2)c1 (centres undefined) | 10% | 2.4 µM |  |
| CCCC/C=C/c1ccc(OCc2cccc(C(=O)OC)c2)cc1 | 26% | > 100 µM |  |
| CCCCC(C)(C)C(O)c1cccc(OCc2ccccc2)c1 (centres undefined) |  | 2.5 µM |  |
| CCCCCC(O)c1cccc(OCc2cccc(C(F)(F)F)c2)c1 (centres undefined) | 10% |  | IC50 [3]: 4 µM |
| CCCCCC(O)c1cccc(OCc2cccc(C=O)c2)c1 (centres undefined) |  | 4 µM |  |
| CCCCC(O)c1cccc(OCc2ccccc2CO)c1 (centres undefined) |  |  | inhibition at 15 µM (Cavia porcellus [4]): 50%; IC50 [3]: 4 µM |
| CCCCCC(O)c1cccc(OCc2cccc(C(=O)OC)c2)c1 (centres undefined) | 20% |  | IC50 [5]: 1 µM |
| CCCCCC(OC)c1cccc(OCc2cccc(C(=O)OC)c2)c1 (centres undefined) | 22% | 10 µM |  |
| CCCCCC(=O)c1cccc(OCc2ccc3ccccc3n2)c1 |  |  | inhibition at 20 µM (Cavia porcellus [6]): 50%; IC50 [3]: 0.37 µM |
| CCCCCC(=O)c1cccc(/C=C\c2ccccc2)c1 | -20% | 45 µM |  |
| CCCCCC(O)c1cccc(OCc2ccccc2)c1 (centres undefined) |  | 2.7 µM | inhibition at 100 µM (Cavia porcellus [7]): 10% |
| CCCCC(OC1CCCCO1)c1cccc(OCc2ccccc2C(=O)OC)c1 (centres undefined) |  | 14 µM |  |
| CCCCCC(NC)c1cccc(OCc2ccccc2)c1 (centres undefined) | 50% | 22 µM |  |
| CCCC/C=C(/C)c1ccccc1OCc1cccc(C(=O)OC)c1 | 7% | 5 µM |  |
| CCCCCC(O)c1cccc(OCc2ccc3ccccc3c2)c1 (centres undefined) | 10% | 5 µM |  |
| CCCCC(O)c1cccc(OCc2ccccc2C(=O)O)c1 (centres undefined) |  | 10 µM | inhibition at 19 µM (Cavia porcellus [8]): 50% |
| CCCCCC(C)(O)c1cccc(OCc2ccccc2)c1 (centres undefined) | 10% | 1 µM |  |
| CCCCCC(O)c1cccc(O)c1 (centres undefined) |  |  | inhibition [9]: 43% |
| CCCCCC(O)c1cccc(OCc2ccc3ccccc3n2)c1 (centres undefined) [REV-5901] |  |  | inhibition at 3.6 µM (Cavia porcellus [10]): 50% |

| SMILES | inhibition at 30 µM (Cavia porcellus [1]) | IC50 [2] | other results |
| --- | --- | --- | --- |
| CCCCCC(O)c1cccc(OCc2cccc(C(=O)O)n2)c1 (centres undefined) | 50% |  | IC50 [5]: 5 µM |
| CCCCCC(O)c1cccc(Oc2ccccc2)c1 (centres undefined) | 50% | 1.2 µM |  |
| CCCCCC(O)c1cccc(OCc2cccc(C(=O)O)c2)c1 (centres undefined) | 30% |  | IC50 [5]: 20.5 µM |
| CCCCC[C@H](O)/C=C/C=C\C/C=C\C/C=C\CCCC(=O)O [ICOMUCRET] |  |  | IC50 [3]: 1.45 µM |
| CCCCCC(O)c1cccc(OCc2ccc(C(=O)OC)cc2)c1 (centres undefined) |  | 3.2 µM | inhibition at 10 µM (Cavia porcellus [11]): 0% |
| CCCCCC(=O)c1cccc(OCc2cccc(C#N)c2)c1 | -30% |  | IC50 [3]: 6 µM |
| CCCC/C=C\c1cccc(OCc2ccc3ccccc3n2)c1 |  | > 10 µM | inhibition at 12 µM (Cavia porcellus [12]): 50% |
| CCCCCC(O)c1cccc(OCc2cccc(C(=O)OC)n2)c1 (centres undefined) |  |  | IC50 [3]: 1.9 µM |
| CCCCCC(=O)c1cccc(OCc2ccccc2)c1 |  | 2 µM | inhibition at 100 µM (Cavia porcellus [7]): 50% |
| CCCCCC(O)c1cccc(OCc2ccncc2)c1 (centres undefined) |  | 2.7 µM | inhibition at 100 µM (Cavia porcellus [7]): 50% |
| CCCCCC(C)(O)c1cccc(OCc2ccc3ccccc3n2)c1 (centres undefined) |  |  | IC50 [3]: 0.13 µM; inhibition at 8 µM (Cavia porcellus [13]): 50% |
| CCCCCC(O)c1cccc(COc2ccccc2)c1 (centres undefined) | 19% | 6.7 µM |  |
| CCCCCC(O)c1cccc(OCc2cccc(CC(=O)OC)c2)c1 (centres undefined) | 19% | 5.8 µM |  |
| CCCCCC(O)c1cccc(OCc2ccccc2C(=O)O)c1 (centres undefined) |  | 30 µM | inhibition at 20 µM (Cavia porcellus [6]): 50% |
| CCCCCC(O)c1cccc(/C=C/c2ccccc2)c1 (centres undefined) | 12% | 4.5 µM |  |
| CCCCCC(C)(O)c1cccc(OCc2ccccn2)c1 (centres undefined) |  |  | inhibition at 22 µM (Cavia porcellus [14]): 50%; IC50 [3]: 0.43 µM |
| CCCCC(C)(C)C(O)c1cccc(OCc2cccc(C(=O)OC)c2)c1 (centres undefined) | 0% |  | IC50 [3]: 2 µM |
| CCCCC(C)C(O)c1cccc(OCc2ccccc2)c1 (centres undefined) | 0% | 3 µM |  |
| CCCCCC(O)c1cccc(OCc2cccc(CC(=O)O)c2)c1 (centres undefined) |  | 2.5 µM | inhibition at 40 µM (Cavia porcellus [15]): 50% |

| SMILES | inhibition at 30 µM (Cavia porcellus [1]) | IC50 [2] | other results |
| --- | --- | --- | --- |
| CCCCCC(OC(C)=O)c1cccc(OCc2cccc(C(=O)OC)c2)c1 (centres undefined) | 5% | 5 µM |  |
| CCCCC(C)(C)C(=O)c1cccc(OCc2ccccc2)c1 | 11% |  | IC50 [5]: 7.5 µM |
| CCCCCC(O)c1cccc(OCc2ccc(C(=O)O)cc2)c1 (centres undefined) | 22% | 21 µM |  |
| CCCCCC(O)c1cccc(OCc2cccnc2)c1 (centres undefined) |  | 2.7 µM | inhibition at 9 µM (Cavia porcellus [16]): 50% |
| CCCCCC(O)c1ccccc1OCc1cccc(C(=O)OC)c1 (centres undefined) |  | 3.2 µM | inhibition at 20 µM (Cavia porcellus [6]): 50% |
| CCCCCC(=O)c1cccc(OCc2cccc(C(N)=O)c2)c1 | 5% | 0.6 µM |  |
| CCCCC(O)c1cccc(OCc2ccccc2C(=O)OC)c1 (centres undefined) | 35% | 2.5 µM |  |
| CCCCCC(O)c1cccc(OCc2ccc(OCC(=O)OC)cc2)c1 (centres undefined) |  | 4.8 µM |  |
| CCCCCC(O)c1cccc(Oc2ccc3ccccc3n2)c1 (centres undefined) | 26% | 0.35 µM |  |
| CCCCCC(=O)c1cccc(/C=C/c2ccccc2)c1 | 0% | > 100 µM |  |
| CCCCCC(O)c1cccc(OCc2cccc(C#N)c2)c1 (centres undefined) |  | 17 µM | inhibition at 10 µM (Cavia porcellus [11]): 3% |
| CCCCCC(O)c1cccc(OCc2ccccn2)c1 (centres undefined) | 37% | 0.5 µM |  |
| CCCCCC(OC1CCCCO1)c1cccc(OCc2cccc(C(=O)OC)c2)c1 (centres undefined) | 0% | 23 µM |  |
| CCCCCC(O)c1cccc(OCc2cccc(C#N)n2)c1 (centres undefined) |  | 30 µM | inhibition at 10 µM (Cavia porcellus [11]): 36% |
| CCCCCC(O)c1cccc(OCc2cccc(CN)c2)c1 (centres undefined) | 0% | 36 µM |  |
| CCCCCC(O)c1cccc(OCc2cccc(C(N)=O)c2)c1 (centres undefined) |  | 2 µM | inhibition at 10 µM (Cavia porcellus [11]): 0% |
| CCCCCC(O)c1cccc(/C=C\c2ccccc2)c1 (centres undefined) | 5% | 6.4 µM |  |
| CCCCCC(O)c1cccc(OCc2ccccc2C(=O)OC)c1 (centres undefined) | 23% | 0.6 µM |  |
